Screening data from PubChem.
Shown are actives, neighbours in structure and some others; about 3.5% of the full set was active somewhere.
MrgX1 agonist = agonists of human MrgX1 receptor; Q96LB2; AID 588627; B-score at 10 µM; MrgX1-HEK293 cells, Fluo-4 calcium fluorescence, agonist mode; stronger effect = higher value; actives 0.44% (n = 310,000);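 active = calcium response B-score plate-corrected fluorescence ratio at least 3 library SD, with starting fluorescence B-score inside 5 SD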
Target sequence (Q96LB2 whole entry, looked up): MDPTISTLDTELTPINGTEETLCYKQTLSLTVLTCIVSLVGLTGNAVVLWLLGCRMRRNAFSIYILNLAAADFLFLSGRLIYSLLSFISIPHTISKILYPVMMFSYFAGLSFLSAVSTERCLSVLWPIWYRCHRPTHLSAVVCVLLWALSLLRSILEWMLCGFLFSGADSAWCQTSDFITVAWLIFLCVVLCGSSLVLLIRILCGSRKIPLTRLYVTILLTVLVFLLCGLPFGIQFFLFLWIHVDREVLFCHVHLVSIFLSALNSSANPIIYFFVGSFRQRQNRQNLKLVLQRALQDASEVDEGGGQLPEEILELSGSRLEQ
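System – MrgX1-expressing HEK293 cells · Incubation – cells plated overnight, dye loaded 0.5 h 37 °C, 0.5 h room temperature · Technique – kinetic Fluo-4 NW fluorescence of intracellular calcium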
MrgX1 PAM = human MrgX1 positive allosteric modulation, primary screen | Q96LB2 | MrgX1-HEK293, Fluo-4 calcium flux, FDSS; stronger effect = higher value | B-score at 10 µM | actives 0.63% (n = 310,000);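 active = plate-corrected calcium response at least 3 library SD above typical, normal starting fluorescence, not activating the receptor alone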;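 note: compound read alongside a low EC10 to EC30 dose of BAM8-22 agonist; peak minus trough fluorescence over baseline measured at the second addition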
RGS4 act = RGS4 potentiation or activation; HEK293 M3R/inducible RGS4, carbachol calcium flux Fluo4; stronger effect = lower value; actives 0.92% (n = 310,000); B-score at 10 µM;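 active = B-score of the integrated calcium signal more than 4 SD below the library mean, with starting fluorescence not abnormally high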;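 note: negative B-score means reduced calcium response which marks RGS4 activation or potentiation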
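test system = HEK293 cells with stable M3R and inducible RGS4 | schedule = recording 10 s baseline at 1 Hz, 100 s post-agonist | technique = Fluo4-AM (2 µM) calcium-flux fluorescence, kinetic read | measure = Agonist-evoked peak-minus-minimum fluorescence over baseline, integrated ratio, B score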
RGS4 inh = human RGS4 inhibition. P49798. HEK293 M3R/RGS4 inducible, Fluo-4 calcium flux; stronger effect = higher value; triggered by carbachol at its EC20. B-score at 10 µM. actives 0.45% (n = 310,000);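 active = B-score, a plate-corrected calcium signal, over three deviations above library mean, with baseline fluorescence within five deviations of library mean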;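 note: RGS4 expression induced by doxycycline in cells with stable M3 receptor; B-score is computed from the integrated fluorescence ratio over baseline after carbachol; higher B-score means a larger calcium signal and so more RGS4 inhibition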
Target sequence (P49798 whole entry, looked up): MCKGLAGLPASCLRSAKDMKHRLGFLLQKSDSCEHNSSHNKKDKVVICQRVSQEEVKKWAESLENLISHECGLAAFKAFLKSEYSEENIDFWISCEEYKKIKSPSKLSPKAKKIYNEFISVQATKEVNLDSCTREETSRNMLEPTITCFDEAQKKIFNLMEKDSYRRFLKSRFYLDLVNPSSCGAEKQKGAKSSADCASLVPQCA
MrgX1 antag = antagonists of human MrgX1 receptor | MRGX1-HEK293 calcium flux, Fluo-4, BAM8-22 antagonism; stronger effect = lower value | B-score at 10 µM | actives 1.3% (n = 310,000) | Q96LB2;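 active = calcium-response B-score plate-corrected more than 3 library SD below zero, starting fluorescence within 5 deviations, no agonist response on first addition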;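 note: peak minus trough fluorescence over baseline after final BAM8-22 challenge near maximal dose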
MrgX1 antag conf = confirmation of human MrgX1 receptor antagonists; shares compounds with MrgX1 antag; MrgX1-HEK293, BAM8-22 calcium flux, Fluo-4; stronger effect = lower value; remaining BAM8-22 calcium response % of control (stronger effect = lower value), % at 10 µM; actives 19% (n = 2,300);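 active = remaining agonist calcium response no higher than 100% minus 3 SD of agonist-only control wells, with starting fluorescence near control levels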;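 note: agonist BAM8-22 given at a near maximal EC90 to ECmax level; peak minus minimum fluorescence divided by baseline after agonist addition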
HEK293 Ca flux = counter-screen for MrgX1 antagonists: effect in parental HEK293 cells | shares compounds with MrgX1 antag | Fluo-4 calcium fluorescence, FDSS | fluorescence ratio F(max-min)/F0 at 10 µM | actives 2% (n = 4,000);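 active = duplicate-averaged calcium fluorescence ratio at least three times the standard deviation of buffer wells, a nonspecific response in parental cells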
HEK293 Ca counter = activity in parental HEK293 cells without MrgX1. shares compounds with MrgX1 antag. parental HEK293 calcium flux, Fluo-4 fluorescence ratio; stronger effect = higher value. fluorescence ratio F(max-min)/F0 at 10 µM. actives 0.4% (n = 4,000). AID 624114;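 active = calcium fluorescence ratio, averaged over duplicates, at least 3 SD of the buffer-well ratio, meaning a nonspecific response in receptor-free cells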;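 note: untransfected parental HEK293 lacking MrgX1 used as counterscreen for MrgX1 allosteric activators; fluorescence change taken during the second addition on a kinetic imager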
HEK293 Ca cntr2 = activity in parental HEK293 cells lacking MrgX1 receptor. Fluo-4 calcium fluorescence (FDSS); stronger effect = higher value. shares compounds with MrgX1 antag. fluorescence ratio F(max-min)/F0 at 10 µM. AID 624115. actives 8.7% (n = 4,000);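 active = calcium fluorescence ratio at least three times the spread of buffer wells, meaning a non-specific response in parental cells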
The depositor's hits bear a star; i = inactive; x = no result shown.

SMILES	MrgX1 agonist	MrgX1 PAM	RGS4 act	RGS4 inh	MrgX1 antag	MrgX1 antag conf	HEK293 Ca flux	HEK293 Ca counter	HEK293 Ca cntr2
CCCCCC[n+]1c(-c2ccccc2)csc1Nc1ccccc1	i	i	i	i	i	x	x	x	x
CC1CN(C(=O)COc2coc(CN3CCc4ccccc4C3)cc2=O)CC(C)O1 (stereo not drawn)	i	i	i	i	i	x	x	x	x
Cc1cccc(NC(=O)C2CCCN(S(=O)(=O)c3ccc4[nH]c(=O)ccc4c3)C2)c1 (stereo not drawn)	i	i	i	i	-6.55*	i	i	i	i
COCCCNC(=O)CCn1nc(-c2ccc(Cl)cc2)ccc1=O	i	i	i	i	i	x	x	x	x
CCOC(=O)c1ccc(NC(=O)CCNS(=O)(=O)c2cccs2)cc1	i	i	i	i	-5.39*	i	i	i	i
COc1ccc(C2NC(C(=O)O)Cc3c2[nH]c2ccccc32)cc1OC (stereo not drawn)	i	i	i	i	-6.73*	i	i	i	i
CC(=O)Nc1nnc(CCN2CCCCC2)s1	i	i	i	i	i	x	x	x	x
O=C(CSc1ccccc1C(=O)NCc1ccccc1)NC1CCCCCCC1	i	i	i	i	i	x	x	x	x
CCOC(=O)N1CCN(C2CC(=O)N(c3ccc(F)cc3)C2=O)CC1 (stereo not drawn)	i	i	i	i	-5.89*	i	i	i	i
CCN1c2ccc(S(=O)(=O)N3CCOCC3)cc2N(Cc2ccc(OC)cc2)C1C (stereo not drawn)	i	i	i	i	-4.71*	i	i	i	i
COc1cc(OC)cc(C(=O)NC(=S)Nc2ccc(NC(=O)c3ccco3)cc2)c1	i	i	i	i	-5.12*	i	i	i	i
BrC(=C\c1ccccc1)/C=N/Nc1nc(N2CCOCC2)nc(N2CCOCC2)n1	i	i	i	i	i	x	x	x	x
COC(=O)c1sc(NC(=O)c2ccc(C)o2)nc1C	i	i	i	i	i	x	x	x	x
CNC(=S)NCc1ccc2[nH]c(C)cc2c1	i	i	i	i	i	x	x	x	x
CCC(C)c1ccc(O)c(NC(=O)c2cccnc2)c1 (stereo not drawn)	i	i	i	i	i	x	x	x	x
COc1ccccc1C1CC(c2c(-c3ccccc3)c3cc(Cl)ccc3[nH]c2=O)=NN1S(C)(=O)=O (stereo not drawn)	i	i	x	x	i	x	x	x	x
CCN(CC)CCNc1nc2c(c(=O)n(C)c(=O)n2C)n1C/C=C(/C)Cl	i	i	i	i	-4.64*	i	i	i	i
N#Cc1cc(-c2ccccc2)nnc1Sc1ccccc1	i	i	i	i	-4.88*	79.4%*	i	i	i
CCN(CC)C(=O)N1CCC(NC(=O)c2ccccc2)CC1	i	i	i	i	-7.53*	i	i	i	i
Cc1cc(N2CCN(c3ccccc3)CC2)n2cc(-c3ccccc3)nc2n1	i	i	i	i	i	x	x	x	x
N#Cc1c(N2CCSCC2)nsc1-c1ccccc1Cl	i	i	i	i	i	x	x	x	x
CC1(C)CC(=O)C(C(C2=C(O)CC(C)(C)CC2=O)c2cccc(O)c2)C(=O)C1 (stereo not drawn)	i	i	x	x	i	x	x	x	x
O=[N+]([O-])c1cc(-c2ccc(/C=N/c3nc4ccccn4c3-c3ccco3)o2)ccc1Cl	i	i	i	i	i	x	x	x	x
CCOC(=O)C1CCN(C(=O)c2sc3nc(-c4ccc(F)cc4)cn3c2C)CC1	i	i	i	i	-5.76*	i	i	i	i
Cc1ccc(C2=NN(CC(=O)NCc3ccco3)C(=O)CC2)cc1	i	i	i	i	i	x	x	x	x
SMILES	MrgX1 agonist	MrgX1 PAM	RGS4 act	RGS4 inh	MrgX1 antag	MrgX1 antag conf	HEK293 Ca flux	HEK293 Ca counter	HEK293 Ca cntr2
O=C(Cc1c(O)c2ccccc2[nH]c1=O)NC1CCCCCCC1	i	i	i	i	-8.43*	i	i	i	i
CC(=O)c1cc(C#N)c(N2CCOCC2)nc1C	i	i	i	i	-4.59*	i	i	i	i
CC(=O)c1sc2nsc(SCCN3CCCCC3)c2c1N	i	i	i	i	-5.16*	i	i	i	51.7*
Cc1ccc(C)c(CN2C(=O)C3CCCN3c3ccc(C#N)cc32)c1 (stereo not drawn)	i	i	i	i	-5.61*	i	i	i	i
CC(C)NC(=O)NC(=O)COc1ncnc2sccc12	i	i	i	i	-4.89*	i	i	i	i
Cc1ccccc1N(C(=O)Cc1c[nH]c2ccccc12)C(C(=O)NC1CCCCC1)c1ccco1 (stereo not drawn)	i	i	i	i	-15.9*	i	i	i	i
COc1cccc(-c2nnc(SCC(=O)Nc3ccc4c(c3)OCCO4)n2Cc2ccco2)c1	i	i	i	i	-6.39*	i	i	i	i
O=C(Nc1cccc(NC(=O)c2cncc(Br)c2)c1)c1cncc(Br)c1	i	i	i	i	i	x	x	x	x
COC(=O)c1sc(NC(=O)c2ccc(Cn3cc(Cl)cn3)o2)c(C#N)c1C	i	i	i	i	-4.57*	i	i	i	i
CSc1cccc(NS(=O)(=O)c2ccc3c(c2)oc(=O)n3C)c1	i	i	i	i	-6.15*	76.2%*	i	i	i
O=[N+]([O-])c1ccc(N/N=C/c2ccc(OCc3cccc4ccccc34)cc2)nc1	i	i	i	i	i	x	x	x	x
Cc1occc1C(=O)Nc1cnn(CCCC(=O)O)c1	i	i	i	i	-4.9*	i	i	i	i
CC(=O)C1=C(O)C(=O)N(Cc2cccnc2)C1c1ccc(Cl)cc1 (stereo not drawn)	i	i	i	i	i	x	x	x	x
O=C(NCCN1CCOCC1)c1c(O)nc2sccn2c1=O	i	i	i	i	i	x	x	x	x
CCOC(=O)C1CCN(C(=O)Cn2c(=O)oc3cc(S(=O)(=O)N4CCCC4)ccc32)CC1	i	i	i	i	-5.08*	i	i	i	i
